Screening data deposited in PubChem BioAssay by The Scripps Research Institute Molecular Screening Center.
Sampled rows, rich in hits. Any-hit rate of the full collection: about 2.3%.
Tn6 DDE FP: inhibitors of Tn6 peptide binding to fibrin DD(E), primary screen, biochemical, fluorescence polarization, human fibrin, Tn6 probe | Fibrinogen beta chain (Homo sapiens), P02675 | Fibrin DD(E) TRITC-Tn6 fluorescence polarization displacement | inhibition, % at 8.3 µM | 370,000 tested, 0.21% active | AID 720509, 2013;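 active = inhibition above a per-campaign cutoff: mean of compounds within control limits plus 3 SD, cut at about 15% in these data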
Target sequence (P02675 whole entry, looked up): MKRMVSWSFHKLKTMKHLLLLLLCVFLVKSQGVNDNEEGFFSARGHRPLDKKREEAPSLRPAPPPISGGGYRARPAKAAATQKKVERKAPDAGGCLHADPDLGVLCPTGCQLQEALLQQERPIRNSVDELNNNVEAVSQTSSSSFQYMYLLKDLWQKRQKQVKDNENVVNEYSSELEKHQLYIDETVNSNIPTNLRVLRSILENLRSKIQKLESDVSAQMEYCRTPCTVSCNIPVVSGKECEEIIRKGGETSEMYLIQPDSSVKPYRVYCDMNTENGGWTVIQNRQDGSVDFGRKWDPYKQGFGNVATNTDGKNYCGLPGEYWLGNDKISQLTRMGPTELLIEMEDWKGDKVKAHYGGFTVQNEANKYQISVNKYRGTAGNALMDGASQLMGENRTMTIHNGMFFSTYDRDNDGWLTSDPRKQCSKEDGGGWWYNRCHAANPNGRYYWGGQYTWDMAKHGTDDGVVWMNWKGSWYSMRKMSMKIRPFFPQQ
Tn7 DDE FP: inhibitors of Tn7 peptide binding to fibrin DD(E), primary screen, biochemical, fluorescence polarization, human fibrin, Tn7 probe; inhibition, % at 8.3 µM; 370,000 tested, 0.13% active; Fibrinogen beta chain (Homo sapiens), P02675; FP displacement of FITC-Tn7 peptide from fibrin DD(E); 0% = median of compound wells per plate;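 active = inhibition above the mean of compounds falling within the control limits plus 3 SD of them, cut at about 14% in these data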
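Assay system: Fibrin-DD(E) protein isolated from polymerized human fibrin clots; read-out basis: percent inhibition; medium: Tris/NaCl/CaCl2 buffer, pH 7.8; signal: FP measurement; incubation: 10 min plus 3 h, room temperature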
PLCg1 inh: PLC-gamma1 enzyme inhibitors, primary screen, biochemical, fluorescence, purified enzyme | fluorogenic substrate | inhibition, % at 12.2 µM | AID 720700, 2013 | 370,000 tested, 0.84% active; in the data active = inhibition above about 9.5%
PLC-beta3 inh: human PLC-beta3 inhibitors, primary screen, biochemical, fluorescence. Purified PLC-beta3, fluorogenic substrate. AID 720704, 2013. inhibition, % at 12.2 µM. 370,000 tested, 0.18% active; in the data active = inhibition above about 11%
ADAM10 inh: human ADAM10 inhibitors, primary screen, biochemical, QFRET, HTS; Disintegrin and metalloproteinase domain-containing protein 10 (Homo sapiens), O14672; 370,000 tested, 0.62% active; inhibition, % at 7 µM; recombinant ADAM10, EDANS/DABCYL FRET peptide cleavage, 3 h; AID 720582, 2013;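 active = inhibition above a per-campaign cutoff equal to the mean of compounds falling between control-based bounds plus 3 SD, cut at about 20% in these data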
ADAM17 inh: ADAM17 inhibitors, primary screen, biochemical, QFRET; Disintegrin and metalloproteinase domain-containing protein 17 (Homo sapiens), P78536; recombinant ADAM17, EDANS/DABCYL FRET peptide cleavage; inhibition, % at 6.95 µM; 370,000 tested, 0.83% active;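 active = inhibition above the mean of compounds lying between control limits plus 3 SD, set per campaign, cut at about 8.5% in these data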
ADAM10 ctr: ADAM10 inhibitors, counter-screen for ADAM17 exosite inhibitor project, biochemical, FRET, human ADAM10; shares compounds with ADAM17 inh; recombinant ADAM10, EDANS/DABCYL FRET peptide cleavage, 3 h; inhibition, % at 6.95 µM; 2,900 tested, 47% active; AID 743256, 2014;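 active = mean inhibition over the triplicate runs exceeds the activity threshold set in the earlier primary screen, cut at about 20% in these data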
ADAM17 confirm: ADAM17 inhibitors, hit retest, confirmation, biochemical, QFRET peptide cleavage; shares compounds with ADAM17 inh; recombinant ADAM17, EDANS/DABCYL QFRET peptide cleavage; inhibition, % at 6.95 µM; 2,900 tested, 65% active; AID 743257, 2014;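 active = mean inhibition across replicates above the hit cutoff set in the primary screen, cut at about 8.5% in these data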
Large screens that a line does not name were inactive (follow-up assays come after a bar, where shown).

Cc1ccc(S(=O)(=O)N2C[C@@H](C)[C@]3(C2)[C@H](O)[C@H](OC(=O)NCc2ccccc2F)C[C@H]2C(=O)N(c4ccccc4)C(=O)[C@H]23)cc1	ADAM17 inh 9.2 | ADAM10 ctr 37 | ADAM17 confirm 20
Oc1c(C(Nc2ccccn2)c2cccnc2)cc(Cl)c2cccnc12 (centres undefined)	ADAM17 inh 11 | ADAM10 ctr 26 | ADAM17 confirm 16
CCOc1ccc(CCNC(=O)c2cc(-c3ccccc3)c(N3CCOCC3)s2)cc1OC	none
CCc1ccc(C(=O)N2CCN(c3ccc(NC(=O)c4ccco4)cc3)CC2)cc1	none
Cc1cccc2sc(NC(=O)CN(C)S(=O)(=O)c3ccc(Br)s3)nc12	ADAM17 inh 8.8 | ADAM10 ctr 44 | ADAM17 confirm 24
COc1ccc(S[C@]2(C(=O)NCc3ccccc3)CC(=O)N[C@@H]2c2ccc(OC)cc2)cc1	none
O=C(Nc1ccccc1)c1ccc(-c2ccccc2C(F)(F)F)o1	ADAM17 inh 9.2 | ADAM10 ctr inactive | ADAM17 confirm inactive
NC(Cc1ccc(F)cc1)c1csc(NC(=O)NC(c2ccccc2)c2ccccc2)n1 (centres undefined)	ADAM17 inh 8.8 | ADAM10 ctr 19.9 | ADAM17 confirm 9.3
